{"data": "Results pooled from the literature", "target": "Homeodomain-interacting protein kinase 4 (HIPK4, Homo sapiens, UniProt Q8NE63)", "Residues used in one study (Q8NE63 1-616)": "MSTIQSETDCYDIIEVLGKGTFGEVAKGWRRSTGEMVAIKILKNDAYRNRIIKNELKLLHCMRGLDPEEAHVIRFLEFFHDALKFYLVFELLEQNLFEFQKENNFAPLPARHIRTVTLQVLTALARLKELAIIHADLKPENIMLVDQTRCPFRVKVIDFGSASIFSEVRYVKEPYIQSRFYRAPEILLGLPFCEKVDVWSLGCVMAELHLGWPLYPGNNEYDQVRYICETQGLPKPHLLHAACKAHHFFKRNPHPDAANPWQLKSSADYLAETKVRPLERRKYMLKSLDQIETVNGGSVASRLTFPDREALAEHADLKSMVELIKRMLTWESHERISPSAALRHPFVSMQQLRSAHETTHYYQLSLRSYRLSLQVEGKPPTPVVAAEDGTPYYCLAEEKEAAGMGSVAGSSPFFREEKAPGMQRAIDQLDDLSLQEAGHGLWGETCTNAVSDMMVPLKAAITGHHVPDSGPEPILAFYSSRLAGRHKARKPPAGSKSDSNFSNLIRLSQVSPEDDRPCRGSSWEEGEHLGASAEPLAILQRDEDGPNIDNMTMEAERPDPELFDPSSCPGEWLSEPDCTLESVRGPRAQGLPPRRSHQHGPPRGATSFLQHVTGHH", "note": "Protocols differ between the studies behind these lines."}
{"SMILES": "CCCOc1ccc([C@H]2[C@H](C(=O)O)[C@@H](c3ccc4c(c3)OCO4)CN2CC(=O)Nc2c(CC)cccc2CC)cc1", "observed": "cell-free assay", "technique": "competition with immobilised ligand", "tested at": "1 µM", "measurement": "remaining binding", "result": "70%"}
{"SMILES": "O=C1NC(=O)c2cc(Nc3ccc(F)cc3)c(Nc3ccc(F)cc3)cc21", "observed": "cell-free assay", "tested at": "0.5 µM", "measurement": "remaining signal", "result": "82.5%"}
{"SMILES": "CO[C@@H](C)c1c(Nc2ccc([C@@H](N(C)C(=O)C3CCS(=O)(=O)CC3)C(F)(F)F)cc2)cnc2cc(Cl)nn12", "observed": "cell-free assay", "technique": "competition with immobilised ligand", "tested at": "1 µM", "measurement": "remaining binding", "result": "100%"}
{"SMILES": "O=C(O)c1ccc2c(c1)nc(Nc1cccc(F)c1)c1ncncc12", "observed": "enzyme activity", "action": "inhibitor", "technique": "radiometric", "tested at": "1 µM", "measurement": "remaining activity", "result": "52%"}
{"SMILES": "CNC(=O)c1cc(Oc2ccc(NC(=O)Nc3ccc(Cl)c(C(F)(F)F)c3)cc2)ccn1", "observed": "cell-free assay", "tested at": "0.5 µM", "measurement": "remaining signal", "result": "4.85%"}
{"SMILES": "O=C(O)c1ccc2c(c1)nc(NCCc1cccc(Cl)c1)c1ccncc12", "observed": "enzyme activity", "action": "inhibitor", "technique": "radiometric", "tested at": "1 µM", "measurement": "remaining activity", "result": "47%"}
{"SMILES": "CN1CC(Oc2cnc(C#N)cc2-c2ccn3nc(NC(=O)C4CC4)cc3c2)C1", "observed": "enzyme activity", "action": "inhibitor", "tested at": "1 µM", "measurement": "inhibition", "result": "2%"}
{"SMILES": "CC(C)CC(=O)N1CCc2nc(-c3ccc(Br)cc3)nc(N(C)Cc3ccccc3)c2C1", "observed": "cell-free assay", "technique": "competition with immobilised ligand", "tested at": "0.1 µM", "measurement": "remaining binding", "result": "61%"}
{"SMILES": "O=C(O)c1ccc2c(c1)nc(Nc1ccc3ccccc3c1)c1ncncc12", "observed": "enzyme activity", "action": "inhibitor", "technique": "radiometric", "tested at": "1 µM", "measurement": "remaining activity", "result": "109%"}
{"SMILES": "CNC(=O)Nc1ccc2c(c1)CC[C@@]21OC(=O)N(CC(=O)N(Cc2ccc(F)cc2)[C@@H](C)C(F)(F)F)C1=O", "observed": "cell-free assay", "technique": "competition with immobilised ligand", "tested at": "1 µM", "measurement": "remaining binding", "result": "97%"}
{"SMILES": "O=C(O)c1ccc2c(c1)nc(Nc1ccc3ccccc3c1)c1ccncc12", "observed": "enzyme activity", "action": "inhibitor", "technique": "radiometric", "tested at": "1 µM", "measurement": "remaining activity", "result": "-10%"}
{"SMILES": "N#CCCc1ccc2c(c1)-c1[nH]c3ccc([N+](=O)[O-])cc3c1CC(=O)N2", "observed": "cell-free assay", "tested at": "0.5 µM", "measurement": "remaining signal", "result": "113%"}
{"SMILES": "Nc1ncnc2occ(-c3ccc(NC(=O)Nc4cc(C(F)(F)F)ccc4F)cc3)c12", "observed": "cell-free assay", "action": "inhibitor", "tested at": "20 µM", "measurement": "remaining signal", "result": "0.95%"}
{"SMILES": "O=C(O)c1ccc2c(c1)nc(Nc1ccccc1Cl)c1ncncc12", "observed": "enzyme activity", "action": "inhibitor", "technique": "radiometric", "tested at": "1 µM", "measurement": "remaining activity", "result": "-3%"}
{"SMILES": "O=C(Nc1cnc(Oc2ccc(F)cc2)nc1)N1CCc2ncccc2[C@@H]1c1ccc(F)cc1", "observed": "cell-free assay", "technique": "competition with immobilised ligand", "tested at": "1 µM", "measurement": "remaining binding", "result": "100%"}
{"SMILES": "CCOc1cc(-c2nncn2C)ccc1Nc1ncc2cc(C)nc(NCC(C)(C)C)c2n1", "observed": "enzyme activity", "action": "inhibitor", "technique": "FRET", "tested at": "1 µM", "measurement": "inhibition", "result": "< 15%"}
{"SMILES": "COc1cc2ncnc(Nc3ccc(Oc4ccccc4)cc3C)c2cc1OC", "observed": "enzyme activity", "action": "inhibitor", "tested at": "1 µM", "measurement": "inhibition", "result": "4%"}
{"SMILES": "O=C(O)c1ccc2c(c1)nc(Nc1ccc(F)c(Cl)c1)c1ccncc12", "observed": "enzyme activity", "action": "inhibitor", "technique": "radiometric", "tested at": "1 µM", "measurement": "remaining activity", "result": "75%"}
{"SMILES": "C[C@@H](c1cccc(C#N)c1)n1cc(Cl)cc(C(N)=O)c1=N", "observed": "cell-free assay", "technique": "competition with immobilised ligand", "tested at": "1 µM", "measurement": "remaining binding", "result": "100%"}
{"SMILES": "COc1ccc(COc2ccc(Cc3cnc(N)nc3N)cc2OC)cc1", "observed": "cell-free assay", "tested at": "0.5 µM", "measurement": "remaining signal", "result": "97.7%"}
